Assay results from ChEMBL document CHEMBL1150647, “New diarylheptanoids from the stems of Carpinus cordata” (J Nat Prod, 2002).
Values after ≈ are worked out from the molar mass of the structure shown.

tested on: Radical scavenging activity; assay: Antioxidant activity assessed as DPPH free radical scavenging activity after 30 mins; format: functional
Outline: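 Test samples in EtOH mixed with 100 µM ethanolic DPPH and incubated at 37 °C for 30 min. Absorbance was read at 515 nm. Percent inhibition was calculated against an ethanol-treated control. IC50 is the sample concentration that scavenges 50% of DPPH radicals.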

Structure (SMILES)	IC50
COC(=O)c1cc(O)c(O[C@@H]2O[C@H](CO)[C@@H](O)[C@H](O)[C@H]2O)c(O)c1	> 100 µg/mL
COC(=O)c1cc(O)c(O)c(O[C@@H]2O[C@H](COC(=O)c3cc(O)c(O)c(O)c3)[C@@H](O)[C@H](O)[C@H]2O)c1	4.9 µg/mL (≈ 9.83 µM)
COC(=O)c1cc(O)c(O)c(O[C@@H]2O[C@H](CO)[C@@H](O)[C@H](O)[C@H]2O)c1	4.6 µg/mL (≈ 13.3 µM)
O=C1CCc2ccc(O)c(c2)-c2cc(ccc2O)C[C@H](O)[C@H](O)[C@H]1O [CARPINONTRIOL B]	80.2 µg/mL (≈ 233 µM)
O=C1C[C@@H](O)[C@@H](O)Cc2ccc(O)c(c2)-c2cc(ccc2O)C[C@H]1O [CARPINONTRIOLS A]	> 100 µg/mL
O=C(O[C@@H]1Cc2c(O)cc(O)cc2O[C@@H]1c1cc(O)c(O)c(O)c1)c1cc(O)c(O)c(O)c1 [EPIGALOCATECHIN GALLATE]	2.7 µg/mL (≈ 5.89 µM)

Now from value to compound:

IC50	Structure (SMILES)
> 100 µg/mL	O=C1CC[C@H](O)Cc2ccc(O)c(c2)-c2cc(ccc2O)C[C@H]1O [CASUARINONDIOL]
2.7 µg/mL (≈ 9.3 µM)	Oc1cc(O)c2c(c1)O[C@H](c1ccc(O)c(O)c1)[C@@H](O)C2 [CIANIDANOL]
4.9 µg/mL (≈ 26.6 µM)	COC(=O)c1cc(O)c(O)c(O)c1 [GALLIC ACID METHYL ESTER]
16.2 µg/mL (≈ 71 µM)	Oc1ccc(/C=C/c2cc(O)cc(O)c2)cc1 [RESVERATROL]
